MEKK3 PB1 HTS = modulators of MEKK3-MEK5 PB1 binding, primary screen, biochemical, wildtype MEKK3, multiplex bead flow cytometry, Alexa488-MEK5; bead-based flow cytometry, Alexa488-MEK5 binding to MEKK3; actives lie on both sides; 0 = blocked by unlabeled MEK5, 100 = vehicle; binding response (% of control), % at 10 µM; hit rate 1.4% among 290,000; Mitogen-activated protein kinase kinase kinase 3 (Homo sapiens), Q99759;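 active = binding response more than 3 SD above or below the average of its plate-row segment, actives on both sides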;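 note: Alexa488 bead fluorescence after subtracting the streptavidin-only scavenger bead signal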
Target sequence (Q99759 whole entry, looked up): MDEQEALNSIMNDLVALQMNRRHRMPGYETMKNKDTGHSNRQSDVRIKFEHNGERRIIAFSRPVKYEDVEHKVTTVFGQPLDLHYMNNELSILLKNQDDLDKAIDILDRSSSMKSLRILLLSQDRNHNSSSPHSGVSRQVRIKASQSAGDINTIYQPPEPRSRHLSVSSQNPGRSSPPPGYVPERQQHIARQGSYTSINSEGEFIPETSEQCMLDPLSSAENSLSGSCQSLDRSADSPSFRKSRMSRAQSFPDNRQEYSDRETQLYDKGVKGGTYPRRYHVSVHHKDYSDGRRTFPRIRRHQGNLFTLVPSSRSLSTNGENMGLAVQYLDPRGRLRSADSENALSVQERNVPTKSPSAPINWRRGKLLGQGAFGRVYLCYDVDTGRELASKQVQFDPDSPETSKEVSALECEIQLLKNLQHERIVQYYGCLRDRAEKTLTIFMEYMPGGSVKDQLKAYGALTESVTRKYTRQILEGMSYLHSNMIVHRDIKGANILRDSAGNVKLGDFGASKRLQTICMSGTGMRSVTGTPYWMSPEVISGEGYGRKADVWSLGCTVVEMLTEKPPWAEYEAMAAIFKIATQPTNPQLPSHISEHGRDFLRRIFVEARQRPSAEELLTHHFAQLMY
MEKK2mut PB1 HTS = MEK5 binding signal on mutant MEKK2 PB1, primary screen, biochemical, multiplex bead flow cytometry, Alexa488-MEK5 | Alexa488-MEK5 binding to MEKK2 mutant | percent response, % at 10 µM | hit rate 0.35% among 290,000; in the data active = percent response above about 24%, passing the limit was not always enough
MEKK2wt PB1 HTS = modulators of MEK5 binding to wildtype MEKK2, primary screen, biochemical, multiplex bead flow cytometry, Alexa488-MEK5; hit rate 1.1% among 290,000; Alexa488-MEK5 binding to MEKK2 WT; actives lie on both sides; binding response (% of control), % at 10 µM; Mitogen-activated protein kinase kinase kinase 2 (Homo sapiens), Q9Y2U5; in the data active = binding response below about 67% or above about 130%
Hep lipid drop = inhibitors of hepatocyte lipid droplet formation, primary screen, imaging, high-throughput imaging, BODIPY stain. AML12 mouse hepatocytes, oleate lipid droplets. inhibition, % at 6.5 µM. hit rate 0.4% among 240,000. AID 1656, 2009;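 active = lipid droplet intensity inhibited by at least 50%, with more than 500 cells counted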
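System: AML12 hepatocytes (mouse). Probe or stimulus: oleic acid at 100 µM to induce lipid droplet formation. Times: overnight treatment with compound plus oleate. Detection: Image-based BODIPY and DAPI two-channel analysis. Evaluation: percent inhibition of filter-corrected integrated lipid droplet intensity per well.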
MEKK2wt confirm = modulators of MEK5 binding to wildtype MEKK2, confirmation, biochemical, single concentration, multiplex bead flow cytometry. AID 1892, 2009. shares compounds with MEKK3 PB1 HTS. binding response (% of control), % at 10 µM. hit rate 2.4% among 5,900. Alexa488-MEK5 binding to MEKK2 WT; actives lie on both sides; in the data active = binding response below about 16% or above about 210%; inactive = in between
MEKK2mut-MEK5 = mutant MEKK2 PB1-MEK5 binding signal retest – biochemical, single concentration, multiplex bead flow cytometry, confirmation; shares compounds with MEKK3 PB1 HTS; Alexa488-MEK5 binding to MEKK2 mutant; percent response, % at 10 µM; hit rate 2% among 5,900; AID 1893, 2009; in the data active = percent response mostly above about 71%, no sharp cut-off; inactive = mostly below about 38%;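 note: higher means compound restores mutant binding toward wildtype level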
MEKK3 confirm = MEKK3 wild-type PB1 binding to MEK5, inhibitors, confirmation, biochemical, bead multiplex flow cytometry, single concentration, wildtype; Alexa488-MEK5 binding to MEKK3; active compounds read low; shares compounds with MEKK3 PB1 HTS; binding response (% of control), % at 10 µM; hit rate 1.8% among 5,900;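 active = binding response below 72% of control, or above a set upper limit, though filed actives all read lower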;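 note: lower values mean stronger disruption of MEK5 binding to MEKK3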
Each line names hits and unclear results; the compound was inactive in the other large screens (follow-up assays come after a bar, where shown); [ ] = dose if it differs, or a comment. Rows were chosen to be rich in hits. Some 2.6% of all compounds tested hit in one or more screens of this group.

CCN(CC)c1ccc(/C=N/Nc2cccc(C)c2)c(O)c1	none
CN(Cc1ccc(OCC(O)CN(C)Cc2ccccc2)cc1)Cc1nccn1C (configuration not stated)	none
O=c1[nH]c(SCc2nc3ccccc3c(=O)n2-c2ccccc2C(F)(F)F)nc2ccccc12	MEKK3 PB1 HTS 67.0[inhibitor] | MEKK2wt confirm inactive | MEKK2mut-MEK5 inactive | MEKK3 confirm inactive
CC(C)CNC1CS(=O)(=O)CC1O (configuration not stated)	none
Cc1ccc(OC(F)F)c(NC(=O)Nc2cccc(C(F)(F)F)c2)c1	MEKK2mut PB1 HTS 55, MEKK2wt PB1 HTS 203 | MEKK2wt confirm inactive | MEKK2mut-MEK5 inactive | MEKK3 confirm inactive
COc1ccc(NC(=O)C2CCCNC2)cc1OCC(C)C (configuration not stated)	none (no result: Hep lipid drop)
CC(=O)Nc1ccc(NC2=C(Cl)C(=O)c3ccccc3C2=O)cc1	none
COCCN(C(=S)Nc1ccc(OC)cc1)C1CCN(C(C)=O)CC1	none
Cc1sc2ncn(CC(=O)NCCCC(=O)N3CCN(Cc4ccc5c(c4)OCO5)CC3)c(=O)c2c1C	none
COc1ccc(S(=O)(=O)N[C@@H](CC(C)C)C(=O)O)cc1	MEKK3 PB1 HTS 80[inhibitor] (no result: Hep lipid drop) | MEKK2wt confirm inactive | MEKK2mut-MEK5 inactive | MEKK3 confirm inactive
CC(C)(C)n1ncc2c(=O)n(Cc3ccc(Cl)cc3Cl)cnc21	MEKK3 PB1 HTS 2.0[inhibitor], MEKK2wt PB1 HTS 2.0[inhibitor] (no result: Hep lipid drop) | MEKK2wt confirm inactive | MEKK2mut-MEK5 inactive | MEKK3 confirm inactive
C/C(=N\NC1=NCCN1)c1ccc(N)c([N+](=O)[O-])c1	MEKK3 PB1 HTS 46.0[inhibitor] | MEKK2wt confirm inactive | MEKK2mut-MEK5 inactive | MEKK3 confirm inactive
O=C(Nc1cccc2ncccc12)c1ccc(F)cc1	MEKK3 PB1 HTS 132.0 | MEKK2wt confirm inactive | MEKK2mut-MEK5 inactive | MEKK3 confirm inactive
CCN(CC)S(=O)(=O)c1ccc(OCC(=O)NCc2ccco2)cc1	none
CN1CCN(c2cc3c(c4c2[nH]c2ccccc24)C(=O)CC(C)(C)C3)CC1	MEKK2mut PB1 HTS 36, MEKK2wt PB1 HTS 159 (no result: Hep lipid drop) | MEKK2wt confirm inactive | MEKK2mut-MEK5 inactive | MEKK3 confirm inactive
Cc1cc(C)c(NC(=O)C2CCCN2CCOC(=O)c2ccccc2)c(C)c1 (configuration not stated)	MEKK3 PB1 HTS 142.0 | MEKK2wt confirm inactive | MEKK2mut-MEK5 inactive | MEKK3 confirm inactive
CCOc1ccc(NC(=O)CCC(=O)Oc2ccc(C)cc2)cc1	none
O=C(CN(C(=O)Cn1nnc(-c2ccc(F)cc2)n1)c1ccc(F)cc1)NC1CCCC1	none
CCOC(=O)COc1c(Br)cc(C2NC(=O)NC(C)=C2C(C)=O)cc1OC (configuration not stated)	MEKK3 PB1 HTS 131 | MEKK2wt confirm inactive | MEKK2mut-MEK5 inactive | MEKK3 confirm inactive
COc1cc(C(=O)O)ccc1OCC(=O)N1CCOCC1	none (no result: Hep lipid drop)
CCN(CC)S(=O)(=O)c1ccc(OCC(=O)NCc2ccccc2)cc1	MEKK3 PB1 HTS 27[inhibitor], MEKK2wt PB1 HTS 38[inhibitor] (no result: Hep lipid drop) | MEKK2wt confirm inactive | MEKK2mut-MEK5 inactive | MEKK3 confirm inactive
CCOC(=O)N1CCN(C(=O)c2ccc3c(=O)n(-c4ccc(F)cc4)c(=S)[nH]c3c2)CC1	MEKK3 PB1 HTS 1.0[inhibitor], MEKK2wt PB1 HTS 0.0[inhibitor] | MEKK2wt confirm inactive | MEKK2mut-MEK5 inactive | MEKK3 confirm inactive
Cc1c(C(=O)O)cccc1-c1ccc(/C=N/Nc2ccc(Br)cc2)o1	none
O=C(Cn1cc(C(F)(F)F)ccc1=O)NCCc1ccc(Cl)cc1Cl	none
O=C(O)CCn1c(SCc2ccccc2)nc2ccccc21	MEKK3 PB1 HTS 0.0[inhibitor], MEKK2wt PB1 HTS 0.0[inhibitor] | MEKK2wt confirm inactive | MEKK2mut-MEK5 inactive | MEKK3 confirm inactive
COc1cccc(Nc2ncccc2C(=O)Nc2ccccc2)c1	MEKK3 PB1 HTS 129.0 (no result: Hep lipid drop) | MEKK2wt confirm inactive | MEKK2mut-MEK5 inactive | MEKK3 confirm inactive
CCN(Cc1ccccc1)S(=O)(=O)c1ccc(C(=O)N(CCCN(C)C)c2nc3ccc(F)cc3s2)cc1	MEKK2mut PB1 HTS 38, MEKK2wt PB1 HTS 210 | MEKK2wt confirm 208 | MEKK2mut-MEK5 inactive | MEKK3 confirm inactive
CC(C)Cc1ccc(/C=C/C(=O)N2CCOCC2)cc1	none
CCC(c1nnnn1Cc1cccs1)N1CCN(C(=O)c2ccco2)CC1 (configuration not stated)	MEKK3 PB1 HTS 0.0[inhibitor], MEKK2wt PB1 HTS -1.0[inhibitor] | MEKK2wt confirm inactive | MEKK2mut-MEK5 inactive | MEKK3 confirm inactive
CCC(=O)Oc1ccc(C(=O)Nc2c[nH]c(=O)[nH]c2=O)cc1	MEKK3 PB1 HTS 69[inhibitor] | MEKK2wt confirm inactive | MEKK2mut-MEK5 inactive | MEKK3 confirm inactive
COc1ccc(OCC(=O)Nc2ccncc2)cc1	none
CCc1ccc(NC(=O)C(C)n2nc(C)c([N+](=O)[O-])c2C)cc1 (configuration not stated)	MEKK3 PB1 HTS 68.0[inhibitor] | MEKK2wt confirm inactive | MEKK2mut-MEK5 inactive | MEKK3 confirm inactive
Cc1cnnn1-c1ccc(C(=O)CCl)cc1	MEKK2wt PB1 HTS 148 (no result: Hep lipid drop) | MEKK2wt confirm inactive | MEKK2mut-MEK5 inactive | MEKK3 confirm inactive
CS(=O)(=O)N1CCN=C1SCc1ccc([N+](=O)[O-])cc1	none
COc1ccccc1C(=O)Nc1nnc(S(=O)(=O)N(C)Cc2ccccc2)s1	none
O=C(Nc1ccc(C(F)(F)F)cc1)c1cc(S(=O)(=O)NCC2COc3ccccc3O2)ccc1F (configuration not stated)	MEKK3 PB1 HTS 136 | MEKK2wt confirm inactive | MEKK2mut-MEK5 inactive | MEKK3 confirm inactive
O=c1[nH]c(SCc2nc3ccccc3n2Cc2ccccc2)nc2ccccc12	none
COc1ccc(CCN2C(=O)CCC2(C)C(=O)NC2CCCC2)cc1OC (configuration not stated)	MEKK3 PB1 HTS 35.0[inhibitor], MEKK2wt PB1 HTS 45.0[inhibitor] | MEKK2wt confirm inactive | MEKK2mut-MEK5 inactive | MEKK3 confirm inactive
COC(=O)c1cc(NC(=O)c2ccccc2)c(=O)oc1/C=C/Nc1ccc(Oc2ccccc2)cc1	MEKK2mut PB1 HTS 734.0, MEKK2wt PB1 HTS 218.0 | MEKK2wt confirm inactive | MEKK2mut-MEK5 inactive | MEKK3 confirm inactive
CCCCCCCCCC(=O)N1c2ccccc2NC(=O)C1CC(=O)Nc1ccc(C(=O)O)cc1 (configuration not stated)	none
COc1ccc(NC(=O)NCCCN2CCN(c3cc(C)ccc3C)CC2)cc1	MEKK2mut PB1 HTS 25.0, MEKK2wt PB1 HTS 135.0 | MEKK2wt confirm inactive | MEKK2mut-MEK5 inactive | MEKK3 confirm inactive
COc1ccc(CN2CCSCC2)c(C)c1C	none
